Assays:
[1] = target: T1, Calpain-1 catalytic subunit (Homo sapiens) (UniProt P07384); test: Compound is evaluated for inhibition kinetic constant (kobs/[I], 1/M.1/s) for calpain 1
T1 sequence (whole entry): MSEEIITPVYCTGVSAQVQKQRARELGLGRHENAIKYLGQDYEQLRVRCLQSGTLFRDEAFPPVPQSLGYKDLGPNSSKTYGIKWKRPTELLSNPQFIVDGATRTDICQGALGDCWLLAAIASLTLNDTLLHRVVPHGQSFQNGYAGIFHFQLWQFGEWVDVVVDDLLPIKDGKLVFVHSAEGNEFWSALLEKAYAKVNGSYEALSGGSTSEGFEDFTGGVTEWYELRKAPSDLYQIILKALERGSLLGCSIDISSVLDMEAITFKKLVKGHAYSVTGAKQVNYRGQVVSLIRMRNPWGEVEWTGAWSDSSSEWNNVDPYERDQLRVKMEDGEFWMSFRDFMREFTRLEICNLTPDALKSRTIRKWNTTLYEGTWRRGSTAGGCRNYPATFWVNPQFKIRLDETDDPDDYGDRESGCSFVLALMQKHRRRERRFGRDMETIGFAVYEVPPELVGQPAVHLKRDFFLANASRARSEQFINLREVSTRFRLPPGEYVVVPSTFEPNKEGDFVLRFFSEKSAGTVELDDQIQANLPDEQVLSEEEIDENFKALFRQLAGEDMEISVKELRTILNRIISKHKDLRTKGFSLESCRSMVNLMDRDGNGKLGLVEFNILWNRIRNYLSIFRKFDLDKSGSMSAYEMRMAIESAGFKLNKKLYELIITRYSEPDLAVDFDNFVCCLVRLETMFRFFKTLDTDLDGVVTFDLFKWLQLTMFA
Procedure, shortened: (§1)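 Enzyme ~20 nM is added last to substrate plus inhibitor at 25 °C. Fluorescence ex 380/em 450 nm for 5 min or until ≤1% activity. Progress curves fit first-order to kobs; reported as kobs/[I]; duplicate runs.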

[2] = target: T2, Calpain-2 catalytic subunit (Homo sapiens) (UniProt P17655); test: Compound is evaluated for inhibition kinetic constant (kobs/[I], 1/M.1/s) for Calpain 2; procedure, shortened: as §1
T2 sequence (whole entry): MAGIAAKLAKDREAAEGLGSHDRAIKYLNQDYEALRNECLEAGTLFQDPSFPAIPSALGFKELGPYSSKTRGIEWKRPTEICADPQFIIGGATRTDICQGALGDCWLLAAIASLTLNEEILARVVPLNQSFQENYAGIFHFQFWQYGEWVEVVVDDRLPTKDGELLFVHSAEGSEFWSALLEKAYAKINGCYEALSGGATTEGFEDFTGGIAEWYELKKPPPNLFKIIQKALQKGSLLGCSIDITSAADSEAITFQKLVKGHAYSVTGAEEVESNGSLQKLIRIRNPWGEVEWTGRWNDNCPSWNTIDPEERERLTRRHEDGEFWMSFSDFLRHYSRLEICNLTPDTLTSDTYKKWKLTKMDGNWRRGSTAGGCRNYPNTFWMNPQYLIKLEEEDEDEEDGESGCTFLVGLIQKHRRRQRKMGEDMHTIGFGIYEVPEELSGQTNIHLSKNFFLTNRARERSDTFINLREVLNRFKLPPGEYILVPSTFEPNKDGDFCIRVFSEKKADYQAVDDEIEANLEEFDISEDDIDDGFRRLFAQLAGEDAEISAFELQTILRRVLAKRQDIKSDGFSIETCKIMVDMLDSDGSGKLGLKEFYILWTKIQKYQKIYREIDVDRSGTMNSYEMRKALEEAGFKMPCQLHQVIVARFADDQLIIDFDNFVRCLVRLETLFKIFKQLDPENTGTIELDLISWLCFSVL

[3] = target: T3, Cathepsin K (Homo sapiens) (UniProt P43235); test: Compound is evaluated for inhibition kinetic constant (kobs/[I], 1/M.1/s) for cathepsin O2
T3 sequence (whole entry): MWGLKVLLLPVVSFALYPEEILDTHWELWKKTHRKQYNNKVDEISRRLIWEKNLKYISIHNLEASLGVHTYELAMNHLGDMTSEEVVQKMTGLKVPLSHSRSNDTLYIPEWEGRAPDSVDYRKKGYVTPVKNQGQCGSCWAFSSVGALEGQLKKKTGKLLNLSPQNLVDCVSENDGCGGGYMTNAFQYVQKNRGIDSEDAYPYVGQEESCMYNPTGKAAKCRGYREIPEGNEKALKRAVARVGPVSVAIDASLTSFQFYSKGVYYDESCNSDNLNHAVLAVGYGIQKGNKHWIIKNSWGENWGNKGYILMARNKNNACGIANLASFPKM
Procedure, shortened: (§2)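 Read at ex 380/em 450 nm for 5 min. Progress curves fit first-order for kobs at ≥6 inhibitor concentrations; kinact and Ki app from saturation fit, Ki corrected for substrate; ratio also from double-reciprocal slope; duplicates.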

[4] = target: T4, Cathepsin B (Homo sapiens, UniProt P07858); test: Compound is evaluated for inhibition kinetic constant (kobs/[I], 1/M.s) for cathepsin B
Procedure, shortened: (§3)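 Cathepsin B, ~5-10 nM, added to 50 mM phosphate pH 6.0, 2.5 mM EDTA, 2.5 mM DTT, 50 μM Z-Arg-Arg-AMC (Km 190 μM), DMF <1%, 25 °C. Fluorescence ex 380/em 450 nm over 5 min. kobs by first-order fit at ≥6 inhibitor concentrations; kirr and Ki app from saturation fit, Ki = Ki app/(1+[S]/Km); kirr/Ki also from 1/kobs vs 1/[I]; duplicates.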

[5] = target: T5, Procathepsin L (Homo sapiens, UniProt P07711); test: Compound is evaluated for inhibition kinetic constant (kobs/[I], 1/M.1/s) for cathepsin L
Procedure, shortened: (§4)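 Fluorescence increase (ex 380, em 450 nm) followed 5 min or to ≤1% activity. kobs by first-order fit at ≥6 inhibitor levels near Ki, fit to saturation equation; Ki = Ki app/(1+[S]/Km); duplicates.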
Target sequence in this assay (P07711 114-333 limits assumed): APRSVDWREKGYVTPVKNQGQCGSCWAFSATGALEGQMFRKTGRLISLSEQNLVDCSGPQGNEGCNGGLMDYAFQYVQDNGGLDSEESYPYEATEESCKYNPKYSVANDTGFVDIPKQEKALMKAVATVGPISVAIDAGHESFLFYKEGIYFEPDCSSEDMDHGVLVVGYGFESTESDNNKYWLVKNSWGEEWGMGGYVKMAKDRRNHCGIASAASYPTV

[6] = target: Cruzipain (Trypanosoma cruzi) (UniProt P25779); test: Compound is evaluated for inhibition kinetic constant (kobs/[I], 1/M.1/s) for Cruzaine
Procedure, shortened: (§5)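 Enzyme (~1-5 nM) starts the reaction with substrate and inhibitor present. Fluorescence ex 380/em 450 nm for 5 min. kobs from first-order fits at ≥6 inhibitor concentrations; Ki app corrected by 1+[S]/Km; second-order constant from 1/kobs vs 1/[I] slope; duplicates.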

[7] = target: T6, Cathepsin S (Homo sapiens, UniProt P25774); test: Compound is evaluated for inhibitory potency against cathepsin S
Procedure, shortened: (§6)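 Fluorescence ex 380/em 450 nm, 5 min or to ≤1% activity. kobs from first-order fits, ≥6 inhibitor levels near Ki, fit to saturation equation; Ki corrected by 1+[S]/Km; duplicates.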
Target sequence in this assay (P25774 whole entry): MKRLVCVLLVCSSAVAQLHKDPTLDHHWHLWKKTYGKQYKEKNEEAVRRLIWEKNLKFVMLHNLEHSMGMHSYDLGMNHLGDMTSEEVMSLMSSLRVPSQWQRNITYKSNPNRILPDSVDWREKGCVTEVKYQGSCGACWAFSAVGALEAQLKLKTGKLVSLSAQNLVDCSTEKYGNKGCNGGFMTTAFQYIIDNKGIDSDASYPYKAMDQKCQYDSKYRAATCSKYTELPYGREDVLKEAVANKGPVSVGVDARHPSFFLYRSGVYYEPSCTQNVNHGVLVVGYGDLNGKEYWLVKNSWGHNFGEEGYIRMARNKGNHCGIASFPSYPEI

[8] = target: T6, Cathepsin S; test: Ratio of inhibition kinetic constants kinact and Ki against Cathepsin S; procedure, shortened: as §6
Target sequence in this assay (P25774 115-331 limits assumed): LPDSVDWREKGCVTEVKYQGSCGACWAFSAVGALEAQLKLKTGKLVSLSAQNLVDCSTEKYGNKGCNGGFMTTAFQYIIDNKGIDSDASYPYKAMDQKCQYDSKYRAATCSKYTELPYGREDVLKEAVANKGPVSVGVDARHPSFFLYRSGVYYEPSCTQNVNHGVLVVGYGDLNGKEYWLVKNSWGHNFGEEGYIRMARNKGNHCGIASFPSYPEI

[9] = target: T6, Cathepsin S; test: Compound is evaluated for inhibition kinetic constant Kinact for the cathepsin S; procedure, shortened: as §6
Target sequence in this assay (P25774 115-331 limits assumed): as above

[10] = target: T4, Cathepsin B; test: Compound is evaluated for inhibitory potency against cathepsin B; procedure, shortened: as §3
[11] = target: T4, Cathepsin B; test: Ratio of inhibition kinetic constants kirr and Ki against Cathepsin B; procedure, shortened: as §3
[12] = target: T4, Cathepsin B; test: Compound is evaluated for inhibition kinetic constant Kirr for the cathepsin B; procedure, shortened: as §3
[13] = target: T7, Cathepsin K (Homo sapiens, UniProt P43235); test: Compound is evaluated for inhibitory potency against cathepsin O2; procedure, shortened: as §2
T7 sequence (P43235 whole entry): T3 sequence (whole entry)

[14] = target: T3, Cathepsin K (Homo sapiens); test: Ratio of inhibition kinetic constants kinact and Ki against Cathepsin O2; procedure, shortened: as §2
[15] = target: T3, Cathepsin K (Homo sapiens); test: Compound is evaluated for inhibition kinetic constant Kinact for the cathepsin O2; procedure, shortened: as §2
[16] = target: T5, Procathepsin L; test: Compound is evaluated for inhibitory potency against cathepsin L; procedure, shortened: as §4
Target sequence in this assay (P07711 whole entry): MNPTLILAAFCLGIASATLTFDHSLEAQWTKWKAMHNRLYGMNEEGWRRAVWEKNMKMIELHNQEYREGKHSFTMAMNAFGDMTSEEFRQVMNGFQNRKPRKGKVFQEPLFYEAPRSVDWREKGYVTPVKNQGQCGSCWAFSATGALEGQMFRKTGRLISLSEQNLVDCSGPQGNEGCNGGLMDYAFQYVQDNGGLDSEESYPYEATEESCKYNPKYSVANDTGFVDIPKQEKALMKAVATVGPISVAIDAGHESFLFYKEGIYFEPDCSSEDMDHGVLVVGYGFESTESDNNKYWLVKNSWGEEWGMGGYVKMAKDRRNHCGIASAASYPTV

[17] = target: T5, Procathepsin L; test: Ratio of inhibition kinetic constants kinact and Ki against Cathepsin L; procedure, shortened: as §4
Target sequence in this assay (P07711 114-333 limits assumed): as the sequence (P07711 114-333 limits assumed) above

[18] = target: T5, Procathepsin L; test: Compound is evaluated for inhibition kinetic constant Kinact for the cathepsin L; procedure, shortened: as §4
Target sequence in this assay (P07711 114-333 limits assumed): as above

[19] = target: Cruzipain (Trypanosoma cruzi, UniProt P25779); test: Compound is evaluated for inhibitory potency against Cruzaine; procedure, shortened: as §5
[20] = target: Cruzipain (Trypanosoma cruzi) (UniProt P25779); test: Ratio of inhibition kinetic constants kinact and Ki against Cruzaine; procedure, shortened: as §5
[21] = target: Cruzipain (Trypanosoma cruzi) (UniProt P25779); test: Compound is evaluated for inhibition kinetic constant Kinact for the Cruzaine; procedure, shortened: as §5
[22] = target: T6, Cathepsin S; test: Compound is evaluated for inhibition kinetic constant (kobs/[I], 1/M.1/s) for cathepsin S; procedure, shortened: as §6
Target sequence in this assay (P25774 115-331 limits assumed): as the sequence (P25774 115-331 limits assumed) above

[23] = target: T4, Cathepsin B; test: Compound is evaluated for inhibition kinetic constant Ki for the cathepsin B; procedure, shortened: as §3

Sequence of Cruzipain (P25779 whole entry): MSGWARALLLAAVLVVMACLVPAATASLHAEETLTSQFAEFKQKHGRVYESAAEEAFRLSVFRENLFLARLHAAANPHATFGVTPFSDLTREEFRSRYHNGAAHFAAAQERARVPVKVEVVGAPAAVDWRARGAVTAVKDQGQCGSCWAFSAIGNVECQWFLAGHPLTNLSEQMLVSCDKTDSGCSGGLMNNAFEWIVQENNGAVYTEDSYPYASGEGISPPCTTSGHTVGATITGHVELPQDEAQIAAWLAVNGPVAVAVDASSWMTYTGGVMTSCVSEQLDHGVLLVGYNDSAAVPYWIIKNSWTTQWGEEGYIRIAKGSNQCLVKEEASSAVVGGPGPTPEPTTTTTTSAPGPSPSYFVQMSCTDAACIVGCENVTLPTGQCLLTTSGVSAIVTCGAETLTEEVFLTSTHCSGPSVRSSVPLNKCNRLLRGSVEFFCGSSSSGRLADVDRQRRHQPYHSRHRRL
Sequence of Cruzipain (Trypanosoma cruzi) (P25779 123-467 limits assumed): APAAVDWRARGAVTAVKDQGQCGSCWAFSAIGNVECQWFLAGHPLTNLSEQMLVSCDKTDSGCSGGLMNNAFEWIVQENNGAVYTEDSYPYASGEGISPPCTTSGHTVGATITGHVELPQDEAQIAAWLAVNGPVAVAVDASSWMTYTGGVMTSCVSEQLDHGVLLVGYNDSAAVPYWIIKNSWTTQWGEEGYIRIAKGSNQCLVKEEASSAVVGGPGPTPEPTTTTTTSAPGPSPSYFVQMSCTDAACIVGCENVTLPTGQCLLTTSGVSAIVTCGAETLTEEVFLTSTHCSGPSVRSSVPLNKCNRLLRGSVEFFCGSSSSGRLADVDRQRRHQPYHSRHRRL

SMILES	k obs / 1 [1] [M⁻¹ s⁻¹]	k obs / 1 [3] [M⁻¹ s⁻¹]	k obs / 1 [4] [M⁻¹ s⁻¹]	k obs / 1 [5] [M⁻¹ s⁻¹]	k obs / 1 [6] [M⁻¹ s⁻¹]	kirr [12] [s⁻¹]	k obs / 1 [22] [M⁻¹ s⁻¹]	also measured
CC(=O)N[C@@H](CC(C)C)C(=O)N[C@@H](CC(C)C)C(=O)N[C@@H](CCS(C)(=O)=O)C(=O)/C=C/S(=O)(=O)c1ccccc1	8400	22700	0	1.5e+06	104000			k obs / 1 [2]: 24300 M⁻¹ s⁻¹
CC(C)C[C@H](NC(=O)[C@H](CCc1ccccc1)N/C=C/S(=O)(=O)c1ccccc1)C(=O)NC(=O)NN1CCOCC1						0.17		Ki [7]: 5.9 nM; Ratio [8]: 2.63e+07; K inact [9]: 0.16 s⁻¹; Ki [10]: 39000 nM; Ratio [11]: 4250; Ki [13]: 230 nM; Ratio [14]: 773000; K inact [15]: 0.17 s⁻¹; Ki [16]: 720 nM; Ratio [17]: 387000; K inact [18]: 0.28 s⁻¹; Ki [19]: 220 nM; Ratio [20]: 620000; K inact [21]: 0.13 s⁻¹
O=C(NC(=O)[C@H](Cc1ccc2ccccc2c1)NC(=O)[C@H](CCc1ccccc1)N/C=C/S(=O)(=O)CCc1ccccc1)NN1CCOCC1			33000	2.24e+06	450000		2.9e+07	
NCCCC[C@H](N/C=C/S(=O)(=O)c1ccccc1)C(=O)N[C@@H](Cc1ccccc1)C(=O)NC(=O)NN1CCOCC1		83300	11300	220000	149000		1.07e+07	
O=C(NC(=O)[C@H](Cc1cc(I)c(O)c(I)c1)NC(=O)[C@H](CCc1ccccc1)N/C=C/S(=O)(=O)c1ccccc1)NN1CCOCC1						0.36		Ki [23]: 340 nM; Ratio [11]: 1.08e+06
O=C(NC(=O)[C@H](Cc1ccccc1)NC(=O)[C@H](CCc1ccccc1)N/C=C/S(=O)(=O)c1ccccc1)NN1CCOCC1						0.17		Ki [7]: 11 nM; Ratio [8]: 7.7e+06; K inact [9]: 0.085 s⁻¹; Ki [10]: 11000 nM; Ratio [11]: 16400; Ki [13]: 30500 nM; Ratio [14]: 10200; K inact [15]: 0.31 s⁻¹; Ki [16]: 1000 nM; Ratio [17]: 224000; K inact [18]: 0.24 s⁻¹; Ki [19]: 360 nM; Ratio [20]: 203000; K inact [21]: 0.072 s⁻¹
O=C(NC(=O)[C@H](Cc1ccccc1)NC(=O)[C@H](CCc1ccccc1)N/C=C/S(=O)(=O)CCc1ccccc1)NN1CCOCC1		28500	29000	340000	180000		4.7e+06	
CCCC[C@H](NC(=O)[C@H](CC(C)C)NC(=O)[C@H](CC(C)C)NC(C)=O)C(=O)/C=C/S(=O)(=O)c1ccccc1	6900		0	930000	133000			k obs / 1 [2]: 7600 M⁻¹ s⁻¹
CSCC[C@H](NC(=O)[C@H](CC(C)C)NC(=O)[C@H](CC(C)C)NC(C)=O)C(=O)/C=C/S(=O)(=O)c1ccccc1	5600	25000	0	880000	110000			
CS(=O)(=O)/C=C/N[C@@H](CCc1ccccc1)C(=O)N[C@@H](Cc1ccccc1)C(=O)NC(=O)NN1CCOCC1		6540	5100	8700	22000		1.2e+06	
O=C(NC(=O)[C@H](Cc1ccc2ccccc2c1)NC(=O)[C@H](CCc1ccccc1)N/C=C/S(=O)(=O)c1ccc2ccccc2c1)NN1CCOCC1						0.061		Ki [7]: 1.8 nM; K inact [9]: 0.1 s⁻¹; Ki [10]: 150 nM; Ki [16]: 18 nM; K inact [18]: 0.14 s⁻¹; Ki [19]: 48 nM; Ratio [20]: 1.04e+06; K inact [21]: 0.046 s⁻¹
CC(C)C[C@H](NC(=O)NN1CCOCC1)C(=O)N[C@@H](CC(C)C)C(=O)N[C@@H](Cc1ccc(O)cc1)C(=O)/C=C/S(=O)(=O)c1ccccc1	10800	815		28700			25100	
CC(C)C[C@H](NC(=O)OCc1ccccc1)C(=O)N[C@@H](CC(C)C)C(=O)N[C@@H](Cc1ccc(O)cc1)C(=O)/C=C/S(=O)(=O)c1ccccc1	6400	900	730		45000		280000	

— ChEMBL document CHEMBL1128689, “Vinyl sulfones as mechanism-based cysteine protease inhibitors” (J Med Chem, 1995)
